Bioassay records as filed in PubChem.
An excerpt weighted towards active compounds, which were near 3.1% of everything screened.
Ins promoter up: insulin promoter activators in MIN6 cells, imaging, high-content screening, mouse beta cells; MIN6 insulin promoter-GFP reporter; active compounds read high; z-score at 5 µM; 190,000 tested, 0.3% active;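 active = z-score above 3 at 5 µM with at least 500 cells counted in the well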
RAM network inh: inhibitors of the yeast RAM network, primary screen, dse1pr::URA3 reporter, 5-FOA selection | S. cerevisiae dse1pr::URA3 reporter, 5-FOA growth OD615, 2 d; analog-sensitive cbk1-as2 kinase mutant strain | inhibition, % at 50 µM | 190,000 tested, 1.8% active | AID 868, 2007;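 active = inhibition above a set limit, 3 SD over mean compound inhibition, cut at about 8.4% in these data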;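 also: inhibition rescues growth on 5-FOA so higher OD means more RAM inhibition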
BB579 growth dn: growth inhibitors of yeast BB579 in restrictive medium, primary screen, yeast lifespan-shortening project, S. cerevisiae; inhibition, % at 10 µM; 140,000 tested, 0.51% active; OD615, 48 h;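 active = inhibition above a set limit, 3 SD over the mean compound inhibition, cut at about 44% in these data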
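Assay system: S. cerevisiae DeaD strain BB579 yeast. Medium: CSMM-D restrictive synthetic medium containing dextrose (glucose). Times: 4 h cell preincubation, 48 h compound exposure, 30 °C humidified. Signal: OD615 turbidity measurement. Benchmarks: positive control amphotericin B 10 µg/mL.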
Yeast lifespan up: compounds extending yeast replicative lifespan, primary screen, S. cerevisiae, OD615; S. cerevisiae growth with nicotinamide; deaD strain in restrictive glucose medium; inhibition of the nicotinamide effect, % at 10 µM; 130,000 tested, 0.68% active; AID 775, 2007;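 active = inhibition above a set limit, placed 3 SD over the median of all compounds, cut at about 26% in these data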
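Assay system: engineered S. cerevisiae DeaD replicative-lifespan strain, galactose-grown log-phase cells; Buffer or medium: CSMM-D glucose medium, restrictive; Probe or stimulus: nicotinamide 1.5 mM; Compound: single dose 10 µM compound, 0.25% DMSO; Schedule: 4 h preincubation then 48 h treatment at 30 °C; Technique: OD615 measurement.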
INS promoter inh: inhibitors of insulin promoter-driven GFP, primary screen, imaging, TRM-6 cells (human fetal islet line), eGFP reporter, cell count; reporter expression induced with tamoxifen; inhibition, % at 2 µM; 130,000 tested, 0.9% active; AID 1273, 2008;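 active = inhibition above the mean plus 3 SD, with well images judged a real hit on visual review, cut at about 60% in these data, passing the limit was not always enough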
Of the large screens only hits and unclear results are named; the others gave an inactive call.

COc1cccc(NC(=O)c2ccc3c(c2)N(CC(=O)N2CCCCC2)C(=O)C(C)(C)O3)c1	RAM network inh 8.8 (no result: INS promoter inh)
O=[N+]([O-])c1cc(C2Nc3cccc4cccc(c34)N2)ccc1Cl	RAM network inh 11 (no result: INS promoter inh)
O=C(Cn1nc(-c2ccccc2)ccc1=O)NCC1COCCO1 (configuration not stated)	INS promoter inh 100 (no result: Ins promoter up)
Cc1cc(C)c2c3c(sc2n1)C(=O)N(Cc1ccccc1)CC(=O)N3	none
CCCOc1ccc(-c2c(C(=O)N/N=C/c3ccccc3)nnn2-c2nonc2N)cc1	none (no result: RAM network inh, BB579 growth dn, Yeast lifespan up, INS promoter inh)
O=[N+]([O-])c1ccc(N=NN(CCO)CCO)cc1	none
C=CCn1c(SCc2ccccc2)nc2scc(-c3ccc(C)o3)c2c1=O	RAM network inh 11 (no result: Ins promoter up)
COc1ccc(S(=O)(=O)N2CCN(c3cccc(C)c3C)CC2)cc1	RAM network inh 8.4 (no result: INS promoter inh)
Cc1ccnc(N2CCN(c3c4c(c(C#N)c5nc6ccccc6n35)CCC4)CC2)c1	INS promoter inh 85.7 (no result: Ins promoter up, RAM network inh, BB579 growth dn, Yeast lifespan up)
CCn1c2ccccc2c2cc(NS(=O)(=O)c3ccccc3C)ccc21	none (no result: Ins promoter up)
COc1ccccc1OCC(=O)n1cc(C(=O)c2cc(Cl)cc(Cl)c2O)cn1	BB579 growth dn 45
O=C(/C=C/c1cccc([N+](=O)[O-])c1)NCCSCc1c(Cl)cccc1Cl	RAM network inh 9.7
COc1ccccc1CNC(=O)/C=C/c1cc2c(cc1Br)OCO2	none
CCOC(=O)N1CCN(S(=O)(=O)c2ccc(F)c(C(=O)Nc3cccc(C)c3C)c2)CC1	Yeast lifespan up 45 (no result: INS promoter inh)
Cc1csc(SCC(=O)NC23CC4CC(CC(C4)C2)C3)n1	Yeast lifespan up 39
CCCCN1C(=O)/C(=C/C=C2\Oc3ccccc3N2CC)SC1=S	none (no result: Ins promoter up, BB579 growth dn, Yeast lifespan up, INS promoter inh)
CC(C)CN1C(=O)c2ccc(C(=O)Nc3c[nH]c(=O)[nH]c3=O)cc2C1=O	none (no result: Ins promoter up, BB579 growth dn, Yeast lifespan up, INS promoter inh)
COc1cc(C(=O)Nc2nc(-c3ccc(Cl)cc3)c(C)s2)ccc1OCC(=O)Nc1ccc(F)cc1	none (no result: INS promoter inh)
CC1=NNC(=O)C1CCC(=O)N/N=C/C(Br)=C/c1ccccc1 (configuration not stated)	Yeast lifespan up 35 (no result: INS promoter inh)
O=C(C1CCN(c2nnc(-n3cccc3)s2)CC1)N1CCN(c2cccc(C(F)(F)F)c2)CC1	none
Cc1ccc2cc(C)c3nnc(SCC(=O)c4cccs4)n3c2c1C	none
COc1cc(/C=C(/C#N)c2ccccc2F)ccc1OCc1ccccc1	RAM network inh 10 (no result: INS promoter inh)
CCCC(C)NC(=O)c1sc2nc3n(c(=O)c2c1C)CCC3 (configuration not stated)	none (no result: BB579 growth dn, Yeast lifespan up, INS promoter inh)
O=C(CN1CCOc2ccccc21)NCc1ccc(F)cc1	INS promoter inh 60
Cc1ccc(C(=O)N/C(=C\c2cccc([N+](=O)[O-])c2)C(=O)OCN2C(=O)c3ccccc3C2=O)cc1	none
CC1CC2=C(C(=O)O1)C(c1ccccc1)Nc1ccccc1N2 (configuration not stated)	none
CSC1=NSC2=NC(=O)/C(=C\c3coc4ccccc4c3=O)C(=N)N12	BB579 growth dn 69.6 (no result: Ins promoter up, INS promoter inh)
CC(C)c1ccc(CN2CC(C(=O)Nc3ccccc3)CC2=O)cc1 (configuration not stated)	INS promoter inh 75 (no result: Ins promoter up, BB579 growth dn, Yeast lifespan up)
COc1ccc(N=C2S/C(=C\c3cccs3)C(=O)N2CC(C)C)cc1	none
COC(=O)c1nn(-c2cccc(C)c2)c2nnc(Cc3ccc(C)cc3)c(=O)n12	none
Cc1ccc(NC(=O)CN(C)S(=O)(=O)c2cccc3cccnc23)cc1	none (no result: INS promoter inh)
O=C(C1CCN(c2nnc(-n3cccc3)s2)CC1)N1CCOCC1	INS promoter inh 100
CNC(=S)N1N=C(c2ccc(C)cc2)CC1c1ccc(Cl)cc1 (configuration not stated)	none (no result: Ins promoter up)
O=C(O)C1CCC(Cn2c(SCc3cc(=O)n4cc(Cl)ccc4n3)nc3ccsc3c2=O)CC1 (configuration not stated)	RAM network inh 9.2 (no result: Ins promoter up, BB579 growth dn, Yeast lifespan up)
CC1=C(C(=O)OCc2ccccc2)C(c2ccccc2)NC(=O)N1CCCCCC(=O)O (configuration not stated)	RAM network inh 10
CC1(C)CC(=O)c2sc(NS(C)(=O)=O)nc2C1	Yeast lifespan up 97
O=C(CCC(=O)c1cccs1)c1cccs1	INS promoter inh 81 (no result: Ins promoter up, Yeast lifespan up)
COc1cc(NC(=S)N2CCC(C(N)=O)CC2)c(OC)cc1Cl	none (no result: BB579 growth dn, Yeast lifespan up)
COc1cccc(-c2ccc(-c3noc(-c4ccccc4F)n3)c(OC)n2)c1	RAM network inh 11
Cc1ccc(C)c(NC(=S)NCCN(C2CCCCC2)C2CCCC2)c1	none (no result: BB579 growth dn, Yeast lifespan up)
Cc1cccc(NC(=S)NC(=O)C(c2ccccc2)c2ccccc2)n1	INS promoter inh 72 (no result: Ins promoter up, RAM network inh, BB579 growth dn, Yeast lifespan up)
CN(C[C@H](Cc1ccccc1)N(CCN(CCc1ccccc1)N=O)N=O)N=O	none (no result: BB579 growth dn, Yeast lifespan up, INS promoter inh)
Cc1ccc(N/N=C/c2c(O)cc(C)oc2=O)cc1	BB579 growth dn 96
